Measurements as given in ChEMBL document CHEMBL1806449, “A class of Trp-Trp-AA-OBzl: Synthesis, in vitro anti-proliferation/in vivo anti-tumor evaluation, intercalation-mechanism investigation and 3D QSAR analysis” (Eur J Med Chem, 2011).
Active and inactive are the calls of the source. The calls are words filed in the database; no cut-off is given here. Peptide text beside a SMILES is read from it. * marks the point of attachment. OBn = c1ccc(CO*)cc1

Legend:
Mus musculus [1] = test: Acute toxicity in ICR mouse assessed as apparent changes in any organ at 500 mg/kg, ip administered qd for 7 days; type: organism-based; design: dose 500 mg/kg, route intraperitoneal; details: in vivo, 168 h
B16 = test: Antiproliferative activity against mouse B16 cells after 48 hrs by MTT assay; type: functional, cell-based; details: B16, 48 h
Mus musculus [2] = test: Toxicity in ICR mouse xenografted with mouse S180 cells assessed as effect on kidney weight at 8.9 umol/kg; type: organism-based, CCRF S-180; details: in vivo
Summary of the method: (§1)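 S180-bearing male ICR mice (10–12 weeks; 1×10^7 cells s.c. right oxter; 12 per group), daily i.p. 8.9 µmol/kg for seven days starting 24 h after implantation; NS, cytarabine and doxorubicin controls; liver, brain, kidney weights, spleen index and body-weight gain recorded.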

HepG2 = test: Antiproliferative activity against human HepG2 cells after 48 hrs by MTT assay; type: functional, cell-based; details: HepG2, 48 h
Mus musculus [3] = test: Toxicity in ICR mouse xenografted with mouse S180 cells assessed as effect on brain weight at 8.9 umol/kg; type: organism-based, CCRF S-180; details: in vivo; summary of the method: as §1
[4] = Acute toxicity in ip dosed ICR mouse assessed as lethal dose; type: organism-based; details: in vivo
Summary of the method: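 Male ICR mice, 24 weeks old, got a single i.p. injection of 500 mg/kg in 0.2 ml NS (normal saline). They were watched for 7 days for neurotoxic behaviour (tremor, twitch, jumping, tetanus, supination) and for death.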

Mus musculus [5] = test: Toxicity in ICR mouse xenografted with mouse S180 cells assessed as increase in spleen index at 8.9 umol/kg; type: organism-based, CCRF S-180; details: in vivo; summary of the method: as §1
Mus musculus [6] = test: Acute toxicity in ICR mouse assessed as mortality at 500 mg/kg, ip administered qd for 7 days; type: organism-based; design: dose 500 mg/kg, route intraperitoneal; details: in vivo, 168 h
Mus musculus [7] = test: Toxicity in ICR mouse xenografted with mouse S180 cells assessed as increase in body weight at 8.9 umol/kg; type: organism-based, CCRF S-180; details: in vivo; summary of the method: as §1
Mus musculus [8] = test: Acute toxicity in ICR mouse assessed as tremors at 500 mg/kg, ip administered qd for 7 days; type: organism-based; design: dose 500 mg/kg, route intraperitoneal; details: in vivo, 168 h
Mus musculus [9] = test: Acute toxicity in ICR mouse assessed as tetanus at 500 mg/kg, ip administered qd for 7 days; type: organism-based; design: dose 500 mg/kg, route intraperitoneal; details: in vivo, 168 h
Mus musculus [10] = test: Acute toxicity in ICR mouse assessed as jumping at 500 mg/kg, ip administered qd for 7 days; type: organism-based; design: dose 500 mg/kg, route intraperitoneal; details: in vivo, 168 h
CCRF S-180 [11] = test: Antitumor activity against mouse S180 cells xenografted in ICR mouse assessed as tumor growth inhibition at 8.9 umol/kg, ip administered 1 day after tumor inoculation qd for 7 days; type: functional; details: CCRF S-180, ip, read-out: GI
Summary of the method: (§2)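 Male ICR mice 10–12 weeks; S180 from ascites serially transplanted weekly; 1×10^7 viable cells in 0.2 ml NS implanted s.c. at right oxter; 24 h later randomized (10 per group); daily i.p. 8.9, 0.89 or 0.089 µmol/kg/day in 0.2 ml NS, 7 days; NS and cytarabine controls; sacrificed 24 h after last dose; inhibition % = [1−(Tw/Cw)]×100.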

Mus musculus [12] = test: Toxicity in ICR mouse xenografted with mouse S180 cells assessed as effect on liver weight at 8.9 umol/kg; type: organism-based, CCRF S-180; details: in vivo; summary of the method: as §1
Mus musculus [13] = test: Acute toxicity in ICR mouse assessed as twitch at 500 mg/kg, ip administered qd for 7 days; type: organism-based; design: dose 500 mg/kg, route intraperitoneal; details: in vivo, 168 h
H22 = test: Antiproliferative activity against mouse H22 cells after 48 hrs by MTT assay; type: functional, cell-based; details: H22, 48 h
CCRF S-180 [14] = test: Antiproliferative activity against mouse S180 cells after 48 hrs by MTT assay; type: functional, cell-based; details: CCRF S-180, 48 h
Mus musculus [15] = test: Acute toxicity in ICR mouse assessed as supination at 500 mg/kg, ip administered qd for 7 days; type: organism-based; design: dose 500 mg/kg, route intraperitoneal; details: in vivo, 168 h
K562 = test: Antiproliferative activity against human K562 cells after 48 hrs by MTT assay; type: functional, cell-based; details: K562, 48 h
CCRF S-180 [16] = test: Antitumor activity against mouse S180 cells xenografted in ICR mouse assessed as tumor growth inhibition at 0.089 umol/kg, ip qd administered 1 day after tumor inoculation for 7 days; type: functional; details: CCRF S-180, ip, read-out: GI; summary of the method: as §2
Nucleic Acid [17] = test: Binding affinity to double stranded calf thymus DNA assessed as change in melting temperature per minute; type: nucleic-acid assay; details: Bos taurus
Summary of the method: (§3)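 CT DNA in PBS pH 7.4, alone or with compound; temperature raised 1 °C/min with absorbance at 279 nm; Tm taken as temperature giving 50% absorbance increase.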

CCRF S-180 [18] = test: Antitumor activity against mouse S180 cells xenografted in ICR mouse assessed as tumor growth inhibition at 0.89 umol/kg, ip administered 1 day after tumor inoculation qd for 7 days; type: functional; details: CCRF S-180, ip, read-out: GI; summary of the method: as §2
Nucleic Acid [19] = test: Binding affinity to double strand calf thymus DNA assessed as melting temperature; type: nucleic-acid assay; details: Bos taurus; summary of the method: as §3
Nucleic Acid [20] = test: Binding affinity to calf thymus DNA assessed as increase in DNA viscosity at compound to DNA ratio of 0.36; type: nucleic-acid assay; details: Bos taurus
Summary of the method: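 Relative viscosity of CT DNA solutions measured at compound/CT DNA ratios 0–0.36.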

Mus musculus [21] = test: Toxicity in ICR mouse xenografted with mouse S180 cells assessed as effect on kidney weight at 2 umol/kg; type: organism-based, CCRF S-180; details: in vivo
Mus musculus [22] = test: Toxicity in ICR mouse xenografted with mouse S180 cells assessed as effect on brain weight at 2 umol/kg; type: organism-based, CCRF S-180; details: in vivo
Mus musculus [23] = test: Toxicity in ICR mouse xenografted with mouse S180 cells assessed as increase in body weight at 2 umol/kg; type: organism-based, CCRF S-180; details: in vivo
Mus musculus [24] = test: Toxicity in ICR mouse xenografted with mouse S180 cells assessed as effect on liver weight at 2 umol/kg; type: organism-based, CCRF S-180; details: in vivo
Mus musculus [25] = test: Toxicity in ICR mouse xenografted with mouse S180 cells assessed as increase in spleen index at 2 umol/kg; type: organism-based, CCRF S-180; details: in vivo

| Compound | Activity (Mus musculus [1]) | IC50 (B16) | Activity (Mus musculus [2]) | IC50 (HepG2) | Activity (Mus musculus [3]) | LD50 [4] | Activity (Mus musculus [5]) | Activity (Mus musculus [6]) | Activity (Mus musculus [7]) | Activity (Mus musculus [8]) | Activity (Mus musculus [9]) | Activity (Mus musculus [10]) | inhibition in vivo at 8.9 µmol/kg (CCRF S-180 [11]) | Activity (Mus musculus [12]) | Activity (Mus musculus [13]) | IC50 (H22) | IC50 (CCRF S-180 [14]) | Activity (Mus musculus [15]) | IC50 (K562) | other results |
| --- | --- | --- | --- | --- | --- | --- | --- | --- | --- | --- | --- | --- | --- | --- | --- | --- | --- | --- | --- | --- |
| N[C@@H](Cc1c[nH]c2ccccc12)C(=O)N[C@@H](Cc1c[nH]c2ccccc12)C(=O)N[C@@H](Cc1ccccc1)C(=O)OCc1ccccc1 (H-Trp-Trp-Phe-OBn) | Non-toxic | 19.3 µM | 0.16 g | 16.8 µM | 0.28 g | > 500 mg/kg | 7.96 | Non-toxic | 9.86 g | Non-toxic | Non-toxic | Non-toxic | 56.7% | 1.89 g | Non-toxic | 17.4 µM | 14.5 µM | Non-toxic | 14.9 µM | – |
| N[C@@H](Cc1c[nH]c2ccccc12)C(=O)N[C@@H](Cc1c[nH]c2ccccc12)C(=O)N1CCC[C@H]1C(=O)OCc1ccccc1 (H-Trp-Trp-Pro-OBn) | Non-toxic | 17.2 µM | 0.15 g | 14.7 µM | 0.27 g | > 500 mg/kg | 8.01 | Non-toxic | 10.24 g | Non-toxic | Non-toxic | Non-toxic | 58% | 1.81 g | Non-toxic | 15.5 µM | 12.5 µM | Non-toxic | 12.9 µM | – |
| N[C@@H](Cc1c[nH]c2ccccc12)C(=O)N[C@@H](Cc1c[nH]c2ccccc12)C(=O)N[C@@H](CO)C(=O)OCc1ccccc1 (H-Trp-Trp-Ser-OBn) | Non-toxic | 54.3 µM | 0.16 g | 46.6 µM | 0.28 g | > 500 mg/kg | 7.59 | Non-toxic | 9.95 g | Non-toxic | Non-toxic | Non-toxic | 18.1% | 1.73 g | Non-toxic | 46.3 µM | 41.2 µM | Non-toxic | 41.6 µM | – |
| C[C@@H](O)[C@H](NC(=O)[C@H](Cc1c[nH]c2ccccc12)NC(=O)[C@@H](N)Cc1c[nH]c2ccccc12)C(=O)OCc1ccccc1 (H-Trp-Trp-Thr-OBn) | Non-toxic | 16 µM | 0.15 g | 13.7 µM | 0.3 g | > 500 mg/kg | 8.21 | Non-toxic | 9.99 g | Non-toxic | Non-toxic | Non-toxic | 61.2% | 1.81 g | Non-toxic | 14 µM | 11.8 µM | Non-toxic | 12 µM | – |
| N[C@@H](Cc1c[nH]c2ccccc12)C(=O)N[C@@H](Cc1c[nH]c2ccccc12)C(=O)N[C@@H](Cc1ccc(O)cc1)C(=O)OCc1ccccc1 (H-Trp-Trp-Tyr-OBn) | Non-toxic | 36 µM | 0.16 g | 43.2 µM | 0.27 g | > 500 mg/kg | 7.5 | Non-toxic | 9.76 g | Non-toxic | Non-toxic | Non-toxic | 20.2% | 1.78 g | Non-toxic | 39.6 µM | 36 µM | Non-toxic | 45.7 µM | – |
| CC(C)[C@H](NC(=O)[C@H](Cc1c[nH]c2ccccc12)NC(=O)[C@@H](N)Cc1c[nH]c2ccccc12)C(=O)OCc1ccccc1 (H-Trp-Trp-Val-OBn) | Non-toxic | 11.2 µM | 0.15 g | 9.49 µM | 0.27 g | > 500 mg/kg | 7.97 | Non-toxic | 9.97 g | Non-toxic | Non-toxic | Non-toxic | 79.5% | 1.89 g | Non-toxic | 9.97 µM | 8.14 µM | Non-toxic | 8.27 µM | inhibition in vivo at 0.089 µmol/kg (CCRF S-180 [16]): 41.7%; ΔTm (Nucleic Acid [17]): 1 °C; inhibition in vivo at 0.89 µmol/kg (CCRF S-180 [18]): 70.2%; Tm (Nucleic Acid [19]): 22 °C; Activity (Nucleic Acid [20]): Active |
| Nc1ccn([C@@H]2O[C@H](CO)[C@@H](O)[C@@H]2O)c(=O)n1 [CYTARABINE] | – | 30.6 µM | – | 26.2 µM | – | – | – | – | – | – | – | – | 31.9% | – | – | 26 µM | 25.4 µM | – | 24.3 µM | inhibition in vivo at 0.089 µmol/kg (CCRF S-180 [16]): 7.86%; Activity (Mus musculus [21]): 0.16 g; Activity (Mus musculus [22]): 0.29 g; inhibition in vivo at 0.89 µmol/kg (CCRF S-180 [18]): 20.6%; Activity (Mus musculus [23]): 7.12 g; Activity (Mus musculus [24]): 1.62 g; Activity (Mus musculus [25]): 7.5 |
| COc1cccc2c1C(=O)c1c(O)c3c(c(O)c1C2=O)C[C@@](O)(C(=O)CO)C[C@@H]3O[C@H]1C[C@H](N)[C@H](O)[C@H](C)O1 [DOXORUBICIN] | – | 21.5 µM | – | 17.5 µM | – | – | – | – | – | – | – | – | 48.2% | – | – | 36.5 µM | 29.2 µM | – | 17.2 µM | Activity (Mus musculus [21]): 0.15 g; Activity (Mus musculus [22]): 0.25 g; Activity (Mus musculus [23]): 6.12 g; Activity (Mus musculus [24]): 1.61 g; Activity (Mus musculus [25]): 7.31 |
